Here are results for 76 sequences from the array DNA melting data of Ke et al. (doi:10.1101/2024.01.08.574731).

A short description of data set [1]: folding enthalpy; higher = less favourable; fluorescence melt of hairpins on a sequencing array, two-state fit. The following applies: sodium 0.088 M. A digest of the protocol:
(§1)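 Melting temperature and folding enthalpy were derived from bootstrapped two-state fits. The fitted temperatures were raised by 9.35 °C to agree with UV melts, and four replicates were combined by inverse variance. The underlying data were Cy3 fluorescence images of library hairpins, with annealed Cy3 and quencher oligos, on a sequenced MiSeq flow cell in 50 mM Na-HEPES pH 8.0, 25 mM NaCl, taken in 2.5 °C steps up to 60 °C, normalised to pre-quench Cy3 and to control constructs.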

Data set [2] can be described thus: melting temperature; fluorescence melt of hairpins on a sequencing array, two-state fit, raised by 9.35 °C to match UV melts. The following applies: sodium 0.088 M. The gist of the method:
as §1

On to GATCGTGGCCACGATC ((((((....)))))), for which the folding enthalpy in data set [1] was -62.6 kcal/mol. In addition, in data set [2], the Tm amounted to 62.5 °C.
As to GATCGTGGCTACGATC ((((((....)))))), the folding enthalpy in data set [1] was -39.3 kcal/mol. Also, in data set [2], the Tm is 59 °C.
Taken in the same sequence, the figures for GATCGTGGGCACGATC ((((((....)))))) were -40.1 kcal/mol and 56.8 °C.
Take GATCGTGGGTACGATC ((((((....)))))): the folding enthalpy in data set [1] was -37.6 kcal/mol. In addition, the Tm in data set [2] is 55.3 °C.
Taken in the same sequence, the figures for GATCGTGGTACGATC ((((((...)))))) were -34.7 kcal/mol and 58.2 °C.
Taken in the same sequence, the figures for GATCGTGGTTACGATC ((((((....)))))) were -40.3 kcal/mol and 58.3 °C.
The matching figures for GATCGTGTAACGATC ((((((...)))))): -48.1 kcal/mol and 63.5 °C.
GATCGTGTATACGATC ((((((....)))))): in data set [1], the folding enthalpy is -46 kcal/mol. The Tm in data set [2] turned out to be 62.1 °C.
Turning to GATCGTGTCCACGATC ((((((....)))))), in data set [1], the folding enthalpy was -45.8 kcal/mol. The Tm in data set [2] was 60.3 °C.
On to GATCGTGTTACGATC ((((((...)))))), for which the folding enthalpy in data set [1] is -35.6 kcal/mol. Besides, the Tm in data set [2] was determined as 56.9 °C.
In the case of GATCGTGTTGACGATC ((((((....)))))), the folding enthalpy in data set [1] is -29.3 kcal/mol. Besides, the Tm in data set [2] was found to be 57.4 °C.
As for GATCGTGTTTACGATC ((((((....)))))), in data set [1], the folding enthalpy is -41.4 kcal/mol. For the same sequence, in data set [2], the Tm stood at 57.5 °C.
Taken in the same sequence, the figures for GATCGTTAATACGATC ((((((....)))))) were -36.3 kcal/mol and 54.6 °C.
Take GATCGTTACACGATC ((((((...)))))): the folding enthalpy in data set [1] is -36.1 kcal/mol. The Tm in data set [2] came to 58.4 °C.
For GATCGTTAGAACGATC ((((((....)))))), the folding enthalpy in data set [1] was -34.7 kcal/mol. The Tm in data set [2] is 55.2 °C.
Taken in the same sequence, the figures for GATCGTTAGCACGATC ((((((....)))))) were -32.3 kcal/mol and 51.4 °C.
As to GATCGTTAGGACGATC ((((((....)))))), the folding enthalpy in data set [1] was -37.9 kcal/mol. Further, the Tm in data set [2] was 55.2 °C.
The matching figures for GATCGTTAGTACGATC ((((((....)))))): -47.3 kcal/mol and 53.2 °C.
The matching figures for GATCGTTATCACGATC ((((((....)))))): -42 kcal/mol and 52.7 °C.
Taken in the same sequence, the figures for GATCGTTGCACGATC ((((((...)))))) were -38.6 kcal/mol and 60.7 °C.
Consider GATCGTTGCGACGATC ((((((....)))))), for which the folding enthalpy in data set [1] is -41.2 kcal/mol. Besides, the Tm in data set [2] is 60.7 °C.
GATCGTTGGACGATC ((((((...)))))): the folding enthalpy in data set [1] was -35.1 kcal/mol. In addition, in data set [2], the Tm is 54.8 °C.
GATCGTTGTCACGATC ((((((....)))))): in data set [1], the folding enthalpy was -40.9 kcal/mol. Moreover, the Tm in data set [2] was 54.9 °C.
On to GATCGTTTTTACGATC ((((((....)))))), for which the folding enthalpy in data set [1] was -44.7 kcal/mol. In addition, in data set [2], the Tm was found to be 56.9 °C.
The matching figures for GATCTAAAATAGATC ((((((...)))))): -17.1 kcal/mol and 38.6 °C.
Taken in the same sequence, the figures for GATCTAAAGATAGATC ((((((....)))))) were -16.5 kcal/mol and 30.6 °C.
Taken in the same sequence, the figures for GATCTAACAGTAGATC ((((((....)))))) were -15.6 kcal/mol and 36.5 °C.
For GATCTAACATAGATC ((((((...)))))), the folding enthalpy in data set [1] is -33.1 kcal/mol. Further, the Tm in data set [2] worked out at 39.5 °C.
Taken in the same sequence, the figures for GATCTAACCTTAGATC ((((((....)))))) were -39.6 kcal/mol and 42.2 °C.
GATCTAAGATAGATC ((((((...)))))): in data set [1], the folding enthalpy is -20.6 kcal/mol. For the same sequence, the Tm in data set [2] came out at 37.9 °C.
Regarding GATCTAAGCGTAGATC ((((((....)))))), the folding enthalpy in data set [1] was -27 kcal/mol. Moreover, the Tm in data set [2] came to 36.9 °C.
Taken in the same sequence, the figures for GATCTAAGGTTAGATC ((((((....)))))) were -31.6 kcal/mol and 39.3 °C.
On to GATCTAATATAGATC ((((((...)))))), for which, in data set [1], the folding enthalpy is -28.6 kcal/mol. For the same sequence, in data set [2], the Tm was found to be 38.8 °C.
Consider GATCTAATCGTAGATC ((((((....)))))), for which the folding enthalpy in data set [1] is -13.7 kcal/mol. Also, in data set [2], the Tm is 36.1 °C.
Taken in the same sequence, the figures for GATCTAATCTAGATC ((((((...)))))) were -28.2 kcal/mol and 38.8 °C.
On to GATCTAATGGTAGATC ((((((....)))))), for which the folding enthalpy in data set [1] was -27 kcal/mol. The Tm in data set [2] was found to be 35.4 °C.
For GATCTAATTTAGATC ((((((...)))))), the folding enthalpy in data set [1] is -30.8 kcal/mol. Also, in data set [2], the Tm worked out at 41.4 °C.
Take GATCTACAAGTAGATC ((((((....)))))): the folding enthalpy in data set [1] is -34.2 kcal/mol. Further, in data set [2], the Tm turned out to be 48.2 °C.
Take GATCTACAGTAGATC ((((((...)))))): the folding enthalpy in data set [1] is -38.7 kcal/mol. In data set [2], the Tm came to 39.3 °C.
The matching figures for GATCTACAGTTAGATC ((((((....)))))): -29.3 kcal/mol and 38.3 °C.
The matching figures for GATCTACATCTAGATC ((((((....)))))): -30.7 kcal/mol and 36.8 °C.
Taken in the same sequence, the figures for GATCTACCAATAGATC ((((((....)))))) were -25.6 kcal/mol and 38.1 °C.
On to GATCTACCCGTAGATC ((((((....)))))), for which the folding enthalpy in data set [1] was -42.1 kcal/mol. Besides, the Tm in data set [2] came out at 50.8 °C.
Taken in the same sequence, the figures for GATCTACCCTAGATC ((((((...)))))) were -24.7 kcal/mol and 40.7 °C.
Taken in the same sequence, the figures for GATCTACCGGTAGATC ((((((....)))))) were -43.4 kcal/mol and 53.2 °C.
Taken in the same sequence, the figures for GATCTACGGTTAGATC ((((((....)))))) were -30.3 kcal/mol and 37.8 °C.
Take GATCTACGTTAGATC ((((((...)))))): the folding enthalpy in data set [1] was -24.8 kcal/mol. Moreover, in data set [2], the Tm stood at 38.3 °C.
Taken in the same sequence, the figures for GATCTACTACTAGATC ((((((....)))))) were -31.4 kcal/mol and 37.5 °C.
Taken in the same sequence, the figures for GATCTACTAGTAGATC ((((((....)))))) were -46.8 kcal/mol and 51.7 °C.
Taken in the same sequence, the figures for GATCTACTCCTAGATC ((((((....)))))) were -33 kcal/mol and 39.5 °C.
As to GATCTAGACTAGATC ((((((...)))))), in data set [1], the folding enthalpy was -36.6 kcal/mol. In data set [2], the Tm came to 40.8 °C.
The matching figures for GATCTAGATCTAGATC ((((((....)))))): -37.3 kcal/mol and 47.5 °C.
Taken in the same sequence, the figures for GATCTAGATTTAGATC ((((((....)))))) were -28.4 kcal/mol and 38.4 °C.
Taken in the same sequence, the figures for GATCTAGCATAGATC ((((((...)))))) were -36.5 kcal/mol and 50.8 °C.
Consider GATCTAGCTTTAGATC ((((((....)))))), for which, in data set [1], the folding enthalpy is -26.7 kcal/mol. Further, in data set [2], the Tm came out at 38.8 °C.
Taken in the same sequence, the figures for GATCTAGGAAACTAGATC (((((((....))))))) were -43.1 kcal/mol and 51.9 °C.
Consider GATCTAGGAAACTGGATC ((((.((....)).)))), for which the folding enthalpy in data set [1] is -34 kcal/mol. In addition, the Tm in data set [2] stood at 41.8 °C.
As for GATCTAGGCTAGATC ((((((...)))))), the folding enthalpy in data set [1] is -55.2 kcal/mol. The Tm in data set [2] stood at 45.5 °C.
On to GATCTAGGTTTAGATC ((((((....)))))), for which the folding enthalpy in data set [1] was -28.5 kcal/mol. Moreover, the Tm in data set [2] amounted to 41.1 °C.
On to GATCTAGTCGTAGATC ((((((....)))))), for which the folding enthalpy in data set [1] is -27.9 kcal/mol. Besides, the Tm in data set [2] amounted to 44.3 °C.
Taken in the same sequence, the figures for GATCTAGTCTTAGATC ((((((....)))))) were -39.3 kcal/mol and 45 °C.
Taken in the same sequence, the figures for GATCTAGTGCTAGATC ((((((....)))))) were -31.1 kcal/mol and 44.3 °C.
Regarding GATCTAGTGTAGATC ((((((...)))))), in data set [1], the folding enthalpy was -26.4 kcal/mol. Besides, the Tm in data set [2] was 38.5 °C.
The matching figures for GATCTAGTTTAGATC ((((((...)))))): -30.3 kcal/mol and 40.7 °C.
The matching figures for GATCTATAAGTAGATC ((((((....)))))): -35.6 kcal/mol and 41.6 °C.
The matching figures for GATCTATAATTAGATC ((((((....)))))): -25.5 kcal/mol and 39.9 °C.
With GATCTATATGTAGATC ((((((....)))))), the folding enthalpy in data set [1] is -35.4 kcal/mol. The Tm in data set [2] came out at 45.5 °C.
For GATCTATCACTAGATC ((((((....)))))), in data set [1], the folding enthalpy is -31.9 kcal/mol. Moreover, the Tm in data set [2] turned out to be 38.6 °C.
For GATCTATCAGTAGATC ((((((....)))))), in data set [1], the folding enthalpy is -32.5 kcal/mol. For the same sequence, the Tm in data set [2] came to 40.4 °C.
Taken in the same sequence, the figures for GATCTATGAATAGATC ((((((....)))))) were -32.6 kcal/mol and 43.2 °C.
Consider GATCTATGCGTAGATC ((((((....)))))), for which, in data set [1], the folding enthalpy is -41.5 kcal/mol. Besides, in data set [2], the Tm came to 48.2 °C.
Taken in the same sequence, the figures for GATCTATGCTAGATC ((((((...)))))) were -23.4 kcal/mol and 40.4 °C.
Taken in the same sequence, the figures for GATCTATGGTAGATC ((((((...)))))) were -28.9 kcal/mol and 36.9 °C.
In the case of GATCTATGTGTAGATC ((((((....)))))), in data set [1], the folding enthalpy was -49.8 kcal/mol. For the same sequence, the Tm in data set [2] was determined as 48 °C.
On to GATCTATTAGTAGATC ((((((....)))))), for which the folding enthalpy in data set [1] is -33.8 kcal/mol. The Tm in data set [2] is 44.4 °C.
As for GATCTATTATAGATC ((((((...)))))), in data set [1], the folding enthalpy was -33.4 kcal/mol. Further, in data set [2], the Tm is 41.9 °C.
